Experimental data gathered from unrelated publications.
Protocols differ between the studies behind these lines. In brackets after ≈: the same amount, converted by molar mass.
Organism: Staphylococcus epidermidis

SMILES | observed | method | strain | time | notes | endpoint | result
CCCCCCCCCC(=O)N[C@@H](Cc1c[nH]c2ccccc12)C(=O)N[C@H](CC(N)=O)C(=O)N[C@@H](CC(=O)O)C(=O)N[C@@H]1C(=O)NCC(=O)N[C@@H](CCCN)C(=O)N[C@@H](CC(=O)O)C(=O)N[C@H](C)C(=O)N[C@@H](CC(=O)O)C(=O)NCC(=O)N[C@H](CO)C(=O)N[C@@H]([C@H](C)CC(=O)O)C(=O)N[C@@H](CC(=O)c2ccccc2N)C(=O)O[C@@H]1C | microbial growth | broth dilution | ATCC35984 |  | drug-resistant strain | MIC | 1 µg/mL
Cc1ccc2[nH]c3c(c2c1)CCCC3NCCc1ccc(O)cc1 (centres unmarked) | microbial growth | broth dilution | MRSE |  |  | MIC | 16 µg/mL
CN[C@H](CC(C)C)C(=O)N[C@H]1C(=O)N[C@@H](CC(N)=O)C(=O)N[C@H]2C(=O)N[C@H]3C(=O)N[C@H](C(=O)N[C@H](C(=O)O)c4cc(O)cc(O)c4-c4cc3ccc4O)[C@H](O)c3ccc(c(Cl)c3)Oc3cc2cc(c3O[C@@H]2O[C@H](CO)[C@@H](O)[C@H](O)[C@H]2O[C@H]2C[C@](C)(N)[C@H](O)[C@H](C)O2)Oc2ccc(cc2Cl)[C@H]1O | microbial growth |  | ATCC14990 |  |  | MIC | 0.5 µg/mL
Cc1ccc2[nH]c3c(c2c1)CCCC3NCCc1ccc(Br)cc1 (centres unmarked) | microbial growth | broth dilution | MRSE |  |  | MIC | 4 µg/mL
CN[C@H](CC(C)C)C(=O)N[C@H]1C(=O)N[C@@H](CC(N)=O)C(=O)N[C@H]2C(=O)N[C@H]3C(=O)N[C@H](C(=O)N[C@H](C(=O)O)c4cc(O)cc(O)c4-c4cc3ccc4O)[C@H](O)c3ccc(c(Cl)c3)Oc3cc2cc(c3O[C@@H]2O[C@H](CO)[C@@H](O)[C@H](O)[C@H]2O[C@H]2C[C@](C)(N)[C@H](O)[C@H](C)O2)Oc2ccc(cc2Cl)[C@H]1O | microbial growth | broth dilution | 12228 | 16 h |  | MIC | 1.56 µM
CN[C@H](CC(C)C)C(=O)N[C@H]1C(=O)N[C@@H](CC(N)=O)C(=O)N[C@H]2C(=O)N[C@H]3C(=O)N[C@H](C(=O)N[C@H](C(=O)O)c4cc(O)cc(O)c4-c4cc3ccc4O)[C@H](O)c3ccc(c(Cl)c3)Oc3cc2cc(c3O[C@@H]2O[C@H](CO)[C@@H](O)[C@H](O)[C@H]2O[C@H]2C[C@](C)(N)[C@H](O)[C@H](C)O2)Oc2ccc(cc2Cl)[C@H]1O | microbial growth | broth dilution | 12228 |  |  | MIC | 0.78 µM
CCCCCC/C=C\CCCCCCCCCc1cc(O)cc(O)c1 | microbial growth | broth dilution | ATCC35984 |  | drug-resistant strain | MIC | > 64 µg/mL
Cc1c(NN=C(C#N)C2=NC(=O)CS2)c(=O)n(-c2ccccc2)n1C | microbial killing | broth dilution |  |  |  | MBC | 1 µg/mL (≈ 2.82 µM)
